Assay results: ChEMBL document CHEMBL3526018, “Metabolites of PPI-2458, a selective, irreversible inhibitor of methionine aminopeptidase-2: structure determination and in vivo activity” (Drug Metab Dispos, 2013)
Activity calls are given as the source filed them. The calls are words filed in the database; no cut-off is given here.

What was measured:
Liver microsome [1] = experiment: Metabolic stability in human liver microsomes assessed as retention time of ((3R,4S,5S,6R)-4-((2R,3R)-3-(((S)-3,3-dimethyloxiran-2-yl)methyl)-2-methyloxiran-2-yl)-5-methoxy-1-oxaspiro[2.5]octan-6-yl ((R)-1-amino-3-methyl-1-oxobutan-2-yl)carbamate) at 5 mM by LC/MS analysis; assay type: ADME; details: 5000 µM
Rattus norvegicus = experiment: Inhibition of MetAP2 level in Sprague-Dawley rat liver assessed as free enzyme level at 0.3 mg/kg, po by ELISA; assay type: functional, organism-based; set-up: dose 0.3 mg/kg
Outline: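 Male Sprague-Dawley rats (200-225 g, n=3 per group) were dosed once IV at 0.3 mg/kg or PO at 0.3 or 3.0 mg/kg, in 11% HPCD in water. Blood, liver, lung, thymus and pooled non-mesenteric lymph nodes were taken at ~24 h and lysed or homogenized with NP-40. Free MetAP2 was measured by ELISA and expressed as % of vehicle.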

Liver microsome [2] = experiment: Metabolic stability in rat liver microsomes assessed as retention time of ((3R,4S,5S,6R)-5-methoxy-4-((2R,3R)-2-methyl-3-(3-methylbut-2-en-1-yl)oxiran-2-yl)-1-oxaspiro[2.5]octan-6-yl ((R)-1-amino-3-hydroxy-3-methyl-1-oxobutan-2-yl)carbamate) at 5 mM by LC/MS analysis; assay type: ADME; details: 5000 µM
Outline: (§1)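 Liver microsomes (pooled male/female) in 100 mM KPO4 pH 7.4 with PPI-2458 (5 mM stock), pre-incubated 5 min at 37°C, then 10 mM NADPH added; 20 min at 37°C with shaking. Time-zero and no-NADPH controls. Quenched with CH3CN; supernatant dried and redissolved in water. Analysed by LC-MS, ESI+ full scan 300–800 amu, C18 column, 10→50% B gradient.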

Liver [3] = experiment: Metabolic stability in mouse liver microsomes assessed as retention time of ((3R,4S,5S,6R)-4-((2R,3R)-3-(((S)-3,3-dimethyloxiran-2-yl)methyl)-2-methyloxiran-2-yl)-5-methoxy-1-oxaspiro[2.5]octan-6-yl ((R)-1-amino-3-methyl-1-oxobutan-2-yl)carbamate) at 5 mM by LC/MS analysis; assay type: ADME; details: 5000 µM; outline: as §1
Liver microsome [4] = experiment: Metabolic stability in dog liver microsomes assessed as retention time of ((3R,4S,5S,6R)-4-((2R,3R)-3-(((R)-3,3-dimethyloxiran-2-yl)methyl)-2-methyloxiran-2-yl)-5-methoxy-1-oxaspiro[2.5]octan-6-yl ((R)-1-amino-3-methyl-1-oxobutan-2-yl)carbamate) at 5 mM by LC/MS analysis; assay type: ADME, Canis lupus familiaris; details: 5000 µM
Liver microsome [5] = experiment: Metabolic stability in dog liver microsomes assessed as retention time of ((3R,4S,5S,6R)-5-methoxy-4-((2R,3R)-2-methyl-3-(3-methylbut-2-en-1-yl)oxiran-2-yl)-1-oxaspiro[2.5]octan-6-yl ((R)-1-amino-3-hydroxy-3-methyl-1-oxobutan-2-yl)carbamate) at 5 mM by LC/MS analysis; assay type: ADME, Canis lupus familiaris; details: 5000 µM
CYP3A5 (Homo sapiens) = experiment: Activity of human recombinant CYP3A5 assessed as ((3R,4S,5S,6R)-4-((2R,3R)-3-(((R)-3,3-dimethyloxiran-2-yl)methyl)-2-methyloxiran-2-yl)-5-methoxy-1-oxaspiro[2.5]octan-6-yl ((R)-1-amino-3-methyl-1-oxobutan-2-yl)carbamate) formation; details: recombinant enzyme
Liver microsome [6] = experiment: Metabolic stability in rat liver microsomes assessed as retention time of ((3R,4S,5S,6R)-4-((2R,3R)-3-(((R)-3,3-dimethyloxiran-2-yl)methyl)-2-methyloxiran-2-yl)-5-methoxy-1-oxaspiro[2.5]octan-6-yl ((R)-1-amino-3-methyl-1-oxobutan-2-yl)carbamate) at 5 mM by LC/MS analysis; assay type: ADME; details: 5000 µM; outline: as §1
Liver [7] = experiment: Metabolic stability in rat liver S9 fraction assessed as retention time of glutathione conjugate at 5 mM by LC/MS analysis; assay type: ADME, subcellular; details: s9, 5000 µM
[8] = Metabolic stability in monkey liver microsomes assessed as retention time of ((3R,4S,5S,6R)-5-methoxy-4-((2R,3R)-2-methyl-3-(3-methylbut-2-en-1-yl)oxiran-2-yl)-1-oxaspiro[2.5]octan-6-yl ((R)-1-amino-3-hydroxy-3-methyl-1-oxobutan-2-yl)carbamate) at 5 mM by LC/MS analysis; assay type: ADME, Macaca mulatta; details: rhesus monkey, 5000 µM; outline: as §1
Cytochrome P450 3A4 = Cytochrome P450 3A4 (Homo sapiens, UniProt P08684); experiment: Inhibition of CYP3A4 activity in human liver microsomes using testosterone as a substrate by LC/MS analysis; assay type: ADME
Cytochrome P450 3A4, sequence (P08684 whole entry): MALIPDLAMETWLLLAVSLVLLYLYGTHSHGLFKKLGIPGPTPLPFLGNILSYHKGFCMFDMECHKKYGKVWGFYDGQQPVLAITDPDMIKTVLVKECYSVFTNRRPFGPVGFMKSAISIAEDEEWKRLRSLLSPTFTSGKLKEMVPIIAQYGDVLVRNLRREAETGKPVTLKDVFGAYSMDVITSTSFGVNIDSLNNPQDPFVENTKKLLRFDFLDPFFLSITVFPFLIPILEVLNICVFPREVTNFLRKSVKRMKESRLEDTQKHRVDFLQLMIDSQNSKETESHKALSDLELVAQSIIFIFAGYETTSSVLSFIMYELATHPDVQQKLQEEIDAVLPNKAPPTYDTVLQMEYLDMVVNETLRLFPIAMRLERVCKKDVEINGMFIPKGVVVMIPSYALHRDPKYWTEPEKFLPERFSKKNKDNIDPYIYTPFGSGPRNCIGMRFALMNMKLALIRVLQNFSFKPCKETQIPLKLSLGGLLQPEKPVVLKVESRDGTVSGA

[9] = AUC (0 to t hrs) in non-Hodgkin lymphoma patient at 15 mg, po alternate days for 21 days; assay type: ADME, organism-based; details: human, in vivo
Outline: (§2)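 Oral PPI-2458 given every other day to lymphoma patients. Plasma sampled pre-dose and at 15 min, 30 min, 1, 2, 3, 4, 6, 8, 24 and 48 h after the first dose. Parent and metabolites were measured by LC-MS/MS after protein precipitation, evaporation and reconstitution. CL/F was computed only for parent and summed analytes. For metabolites, t1/2 is an apparent first-phase value.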

[10] = target: Methionine aminopeptidase 2 (Homo sapiens) (UniProt P50579); experiment: Inhibition of human MetAP2 assessed as remaining enzyme activity after 1 hr
Methionine aminopeptidase 2 (Homo sapiens), sequence (P50579 2-478 limits assumed): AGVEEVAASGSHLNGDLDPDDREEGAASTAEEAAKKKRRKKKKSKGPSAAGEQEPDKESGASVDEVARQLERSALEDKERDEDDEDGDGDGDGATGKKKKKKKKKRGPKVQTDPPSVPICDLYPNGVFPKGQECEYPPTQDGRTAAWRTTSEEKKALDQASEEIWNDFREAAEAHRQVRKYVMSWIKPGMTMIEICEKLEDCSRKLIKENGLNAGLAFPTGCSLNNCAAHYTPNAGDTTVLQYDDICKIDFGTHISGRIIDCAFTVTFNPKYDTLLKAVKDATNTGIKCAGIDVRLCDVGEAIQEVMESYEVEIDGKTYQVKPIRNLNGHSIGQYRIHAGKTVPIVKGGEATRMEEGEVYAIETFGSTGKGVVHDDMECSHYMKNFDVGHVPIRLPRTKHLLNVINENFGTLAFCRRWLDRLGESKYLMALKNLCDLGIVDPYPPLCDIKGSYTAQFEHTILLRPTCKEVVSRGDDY
Outline: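 The hMetAP2 assay follows the fraction of active enzyme remaining during an 8 h incubation with inhibitor, relative to an enzyme-only control.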

CYP3A4 (Homo sapiens) [11] = experiment: Activity of human recombinant CYP3A4 assessed as ((3R,4S,5S,6R)-5-methoxy-4-((2R,3R)-2-methyl-3-(3-methylbut-2-en-1-yl)oxiran-2-yl)-1-oxaspiro[2.5]octan-6-yl ((R)-1-amino-3-hydroxy-3-methyl-1-oxobutan-2-yl)carbamate) formation; details: recombinant enzyme
CYP3A4 (Homo sapiens) [12] = experiment: Ratio of Vmax to Km for human recombinant CYP3A4 assessed as ((3R,4S,5S,6R)-5-methoxy-4-((2R,3R)-2-methyl-3-(3-methylbut-2-en-1-yl)oxiran-2-yl)-1-oxaspiro[2.5]octan-6-yl ((R)-1-amino-3-hydroxy-3-methyl-1-oxobutan-2-yl)carbamate) formation; details: recombinant enzyme
Liver [13] = experiment: Metabolic stability in mouse liver microsomes assessed as retention time of ((3R,4S,5S,6R)-4-((2R,3R)-3-(((R)-3,3-dimethyloxiran-2-yl)methyl)-2-methyloxiran-2-yl)-5-methoxy-1-oxaspiro[2.5]octan-6-yl ((R)-1-amino-3-methyl-1-oxobutan-2-yl)carbamate) at 5 mM by LC/MS analysis; assay type: ADME; details: 5000 µM; outline: as §1
CYP3A4 (Homo sapiens) [14] = experiment: Activity of human recombinant CYP3A4 assessed as ((3R,4S,5S,6R)-4-((2R,3R)-3-(((R)-3,3-dimethyloxiran-2-yl)methyl)-2-methyloxiran-2-yl)-5-methoxy-1-oxaspiro[2.5]octan-6-yl ((R)-1-amino-3-methyl-1-oxobutan-2-yl)carbamate) formation; details: recombinant enzyme
[15] = Cmax in non-Hodgkin lymphoma patient at 15 mg, po alternate days for 21 days; assay type: ADME, organism-based; set-up: dose 15 mg, route oral; details: human, in vivo; outline: as §2

Drug metabolism (Liver microsome [1]): metabolite_detected
Drug metabolism (Liver microsome [2]): metabolite_detected
Drug metabolism (Liver [3]): metabolite_detected
Drug metabolism (Liver microsome [4]): metabolite_detected
Drug metabolism (Liver microsome [5]): metabolite_detected
Km (CYP3A5 (Homo sapiens)): 17 µM
Drug metabolism (Liver microsome [6]): metabolite_detected
Retention_time (Liver [7]): 20.8 min
Drug metabolism [8]: metabolite_detected
Ki (Cytochrome P450 3A4): 287 µM
AUC(0-t) at 504 h [9]: 43.9 ng·h/mL
Activity [10]: 12%
Km (CYP3A4 (Homo sapiens) [11]): 27 µM
Vmax/Km (CYP3A4 (Homo sapiens) [12]): 0.019 µL/min
Drug metabolism (Liver [13]): metabolite_detected
Km (CYP3A4 (Homo sapiens) [14]): 17 µM
Cmax [15]: 55 ng/mL
Structure (SMILES): CO[C@@H]1[C@H](OC(=O)N[C@@H](C(N)=O)C(C)C)CC[C@]2(CO2)[C@H]1[C@@]1(C)O[C@@H]1CC=C(C)C [PPI-2458]
inhibition (Rattus norvegicus): Active
